Numbered stars: 1 amine (or outer) side, 2 acyl side, 3 side chain; on linkers, the order of the positions; unused ones are H or OH. Square brackets hold non-standard residues; d marks the D form. Peptide text beside a SMILES is read from it. * marks the point of attachment. ξ: configuration not given here. 2Nal = N[C@@H](Cc1ccc2ccccc2c1)C(=O)O; NMeF = CN[C@@H](Cc1ccccc1)C(=O)O; ξNip = O=C(C1CCCN([*:1])C1)[*:2]; X1 = NCC(=O)CCC(=O)*; GABA = NCCCC(=O)O
Assays:
[1] = Permeability across artificial membrane assessed as membrane retention at 200 uM by PAMPA using HPLC/MS method; type: ADME
How it was run: (§1)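 PAMPA with porcine polar brain lipid extract (20 mg/mL in dodecane) on the filter; 200 μM compound in water with 20% 1-propanol cosolvent in donor, water in acceptor; 4 h at room temperature, saturated humidity, orbital shaking 100 rpm. Donor and acceptor quantified by HPLC-MS against external calibration curves. Pe and % transport from acceptor versus initial donor concentration; retention from mass balance.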

[2] = Permeability across artificial membrane assessed as compound transport at 200 uM after 4 hrs by PAMPA using HPLC/MS method; type: ADME; how it was run: as §1
[3] = Effective permeability across artificial membrane at 200 uM by PAMPA using HPLC/MS method; type: ADME; details: read-out: permeability; how it was run: as §1
[4] = Apparent permeability in BBMEC; type: ADME, Bos taurus; details: cattle
[5] = Apparent permeability in BBMEC assessed as compound transport after 2 hrs; type: ADME, Bos taurus; details: cattle
[6] = Apparent permeability in BBMEC assessed as membrane retention; type: ADME, cell membranes, Bos taurus; details: cattle

SMILES	Activity [1] [%]	Activity [2] [%]	Papp at 200 µM [3] [×10⁻⁶ cm/s]	Papp [4] [×10⁻⁶ cm/s]	Activity [5] [%]	Activity [6] [%]
CC(=O)N1CCC[C@H]1C(=O)N1CCC[C@H]1C(=O)N1CCC[C@H]1C(=O)N1CCC[C@H]1C(N)=O (Ac-PPPP-NH2)	0	0	–	–	–	–
CC(=O)N1CCC[C@H]1C(=O)N1CCC[C@H]1C(=O)N1CCC[C@H]1C(=O)N1CCC[C@H]1C(=O)N1CCC[C@H]1C(=O)N1CCC[C@H]1C(N)=O (Ac-PPPPPP-NH2)	0	0	–	–	–	–
CC(=O)N1CCC[C@H]1C(=O)N1CCC[C@H]1C(=O)N1CCC[C@H]1C(=O)N1CCC[C@H]1C(=O)N1CCC[C@H]1C(=O)N1CCC[C@H]1C(=O)N1CCC[C@H]1C(=O)N1CCC[C@H]1C(N)=O (Ac-PPPPPPPP-NH2)	0	0	–	–	–	–
CC(=O)N1CCC[C@H]1C(=O)N1CCC[C@H]1C(=O)N1CCC[C@H]1C(=O)N1CCC[C@H]1C(=O)N1CCC[C@H]1C(=O)N1CCC[C@H]1C(=O)N1CCC[C@H]1C(=O)N1CCC[C@H]1C(=O)N1CCC[C@H]1C(=O)N1CCC[C@H]1C(N)=O (Ac-PPPPPPPPPP-NH2)	0	0	–	–	–	–
CC(=O)N1CCC[C@H]1C(=O)N1CCC[C@H]1C(N)=O (Ac-Pro-Pro-NH2)	0	0	–	–	–	–
CN(C(=O)[C@H](Cc1ccc2ccccc2c1)NC(=O)CCCN)[C@@H](Cc1ccccc1)C(=O)N(C)[C@@H](Cc1ccccc1)C(=O)N(C)[C@@H](Cc1ccccc1)C(N)=O (H-[GABA][2Nal][NMeF][NMeF][NMeF]-NH2)	18.4	0.4	0.2	–	–	–
CN(C(=O)CCCN)[C@@H](Cc1ccccc1)C(=O)N(C)[C@@H](Cc1ccccc1)C(=O)N(C)[C@@H](Cc1ccccc1)C(=O)N(C)[C@@H](Cc1ccccc1)C(N)=O (H-[GABA][NMeF][NMeF][NMeF][NMeF]-NH2)	< 1	0.8	0.4	–	–	–
CN(C(=O)CCC(=O)CN)[C@@H](Cc1ccccc1)C(=O)N(C)[C@@H](Cc1ccccc1)C(=O)N(C)[C@@H](Cc1ccccc1)C(=O)N(C)[C@@H](Cc1ccccc1)C(N)=O (X1-[NMeF][NMeF][NMeF][NMeF]-NH2)	14.5	2.1	1	15	17.8	50.7
CN(C(=O)[C@H](Cc1ccc2ccccc2c1)NC(=O)C1CCCNC1)[C@@H](Cc1ccccc1)C(=O)N(C)[C@@H](Cc1ccccc1)C(=O)N(C)[C@@H](Cc1ccccc1)C(N)=O (some centres undefined) (ξNip-[2Nal][NMeF][NMeF][NMeF]-NH2)	23.6	2.4	1.1	3.5	4.1	83.8
CN(C(=O)C1CCCNC1)[C@@H](Cc1ccccc1)C(=O)N(C)[C@@H](Cc1ccccc1)C(=O)N(C)[C@@H](Cc1ccccc1)C(=O)N(C)[C@@H](Cc1ccccc1)C(N)=O (some centres undefined) (ξNip-[NMeF][NMeF][NMeF][NMeF]-NH2)	4.6	2.8	1.4	6.6	7.9	74
NCC(=O)CCC(=O)O [AMINOLEVULINIC ACID]	23	0	–	–	–	–
Cn1c(=O)c2c(ncn2C)n(C)c1=O [CAFFEINE]	–	–	–	16.1	20.6	67.4
NC(=O)N1c2ccccc2C=Cc2ccccc21 [CARBAMAZEPINE]	< 1	19.3	11.5	16.5	20	67.5
NCCCC(=O)O [GAMMA-AMINOBUTYRIC ACID]	5.4	0	–	–	–	–
O=C(O)C1CCCNC1 (centres undefined) [NIPECOTIC ACID]	52.6	0	–	–	–	–
CC(C)NCC(O)COc1cccc2ccccc12 (centres undefined) [PROPRANOLOL]	17.2	13.9	–	16.9	21.2	63
